A selection: hits, their analogues and other compounds. The true share with any hit is near 2%.
Myeloid diff MLP – myeloid differentiation induction. AID 624256. ER-HoxA9 myeloid progenitors, lysozyme-GFP differentiation, flow cytometry. hit rate 1% among 360,000. calls only at 10 µM;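 active means normalized GFP-positive differentiation at or above the plate's own cutoff, the solvent-only control mean plus 3 SD; inconclusive means no clear call, values can overlap the other calls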;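 further: cells exposed to compound for four days before flow analysis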
T cell modulator – modulates CD8 T cell binding to vesicles; 2C CD8+ T cell-vesicle binding, flow cytometry; active compounds read low; response (vesicle binding), % at 7 µM; hit rate 0.068% among 330,000; AID 2052;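 active means response, share of CD8 T cells binding vesicles, and their 90th percentile fluorescence all below set limits, cut at about 80% in these data, passing the limit was not always enough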;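 further: values below 100% mean blocked vesicle binding to the CD8+ T cells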
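Benchmarks: naked versus QL9-loaded vesicles / Assay system: purified 2C TCR transgenic mouse naive CD8+ T cells / Technique: high-throughput flow cytometry with anti-B7-1 and anti-CD8 staining / Timing: Cell–vesicle co-incubation 1.5 h at 37 °C, staining 20 min on ice / Read-out: percent CD8+ FL2 mean versus row control / Probe or stimulus: QL9-loaded Drosophila micro-vesicles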
FXN GAA850 act – activators of GAA850 frataxin (FXN) promoter | HEK293 lucGAA850 FXN promoter luciferase reporter, 24 h; percent of 10 µM SAHA response | activation, % at 6 µM | hit rate 0.56% among 360,000 | AID 540364;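 active means activation above the average of all compounds screened plus 3 SD, cutoff fixed separately per campaign, cut at about 7.5% in these data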;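 further: 0% = DMSO wells and 100% = 10 µM SAHA wells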
NR2E3 ag-1 – agonists of human NR2E3 nuclear receptor. CHO-S Gal4-NCOR/VP16-NR2E3 two-hybrid, luciferase. hit rate 0.35% among 360,000. inhibition of corepressor binding, % at 3.98 µM. Q9Y5X4. AID 602229;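 active means inhibition above the mean of all tested compounds plus 3 SD, cut at about 70% in these data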;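 further: 0% = DMSO with NR2E3 transfected cells and 100% = cells lacking NR2E3 construct; higher means lower luciferase signal from less NR2E3 corepressor binding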
Target sequence (Q9Y5X4 whole entry, looked up, the tested form may be a part): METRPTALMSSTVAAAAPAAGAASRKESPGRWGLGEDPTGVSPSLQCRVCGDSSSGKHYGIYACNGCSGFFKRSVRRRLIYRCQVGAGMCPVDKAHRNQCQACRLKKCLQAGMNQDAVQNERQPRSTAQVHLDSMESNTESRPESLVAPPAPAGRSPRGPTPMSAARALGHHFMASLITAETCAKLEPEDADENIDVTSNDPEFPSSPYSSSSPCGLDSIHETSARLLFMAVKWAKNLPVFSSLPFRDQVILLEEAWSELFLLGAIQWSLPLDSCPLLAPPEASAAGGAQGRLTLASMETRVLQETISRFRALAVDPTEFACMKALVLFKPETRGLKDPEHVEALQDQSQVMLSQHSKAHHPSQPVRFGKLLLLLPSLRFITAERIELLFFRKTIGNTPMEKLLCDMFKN
NR2E3 ag-2 – NR2E3 (human) agonism; hit rate 0.12% among 320,000; Q9Y5X4; GST-NR2E3/biotin-RetCOR TR-FRET, 1536-well; inhibition of corepressor binding, % at 4.78 µM;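 active means percent inhibition above the cutoff of mean plus 3 SD of all tested compounds, set per screening campaign, cut at about 20% in these data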;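 further: 0% = DMSO wells and 100% = biotin wells as full block of FRET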
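Material: NR2E3–RetCOR corepressor complex / Incubation: Compound–protein incubation for 5 h at 4 °C / Dosing: compound at 4.8 µM, single dose / Detection: time-resolved FRET / Benchmarks: high control biotin, low control 0.6% DMSO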
NR2E3 ag confirm – confirmation of human NR2E3 agonists. shares compounds with NR2E3 ag-1. CHO-S mammalian two-hybrid NR2E3-NCOR, luciferase luminescence. inhibition, % at 3.98 µM. hit rate 51% among 2,300;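 active means average inhibition above a cutoff equal to the mean inhibition of all tested compounds plus one SD, cut at about 70% in these data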;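 further: 0% = DMSO in NR2E3 cells and 100% = DMSO in cells lacking NR2E3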
VP16 counter – counter-screen for NR2E3 agonists: GAL4-VP16 reporter inhibitors; shares compounds with NR2E3 ag-1; CHO-S GAL4-VP16 luciferase reporter, luminescence; inhibition, % at 3.98 µM; hit rate 29% among 2,300; AID 624379;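 active means mean inhibition above a cutoff equal to the average over all tested compounds plus one standard deviation, cut at about 70% in these data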;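 further: luciferase from a UAS reporter driven by GAL4-VP16 transactivation; 0% = DMSO with VP16-transfected cells and 100% = DMSO with cells lacking VP16; higher means less reporter light so more repression of VP16 activity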
Myeloid diff CP1 – myeloid differentiation induction; shares compounds with Myeloid diff MLP; ER-HoxA9 myeloid progenitors, GFP/Mac1 double-positive flow; calls only; hit rate 2% among 2,300;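 active means share of green or green-and-red cells above 9 and 9% in run 1 or 4 and 3% in run 2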
GFP autofluor – flagged as fluorescent in myeloid differentiation counter-screen; hit rate 7.4% among 2,300; shares compounds with Myeloid diff MLP; ER-HoxA9 myeloid progenitors, no estrogen, GFP autofluorescence flow cytometry; vehicle wells 0%, positive control 100%; AID 651707; fluorescence response, % (concentration not given with the values);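 active means over 5% cells positive for green fluorescent reporter, or over 2% positive for both it and APC stain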;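 further: range taken on the double positive population between DMSO and positive control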
Active calls of the source: *; i = inactive; ? = inconclusive; nt = no result shown; + = active, no number.

SMILES | Myeloid diff MLP | T cell modulator | FXN GAA850 act | NR2E3 ag-1 | NR2E3 ag-2 | NR2E3 ag confirm | VP16 counter | others
CCCc1nnc(NC(=O)CCC(=O)N2CCN(c3ccccc3)CC2)s1 | i | 142.8 | -2.0 | 4.4 | -0.8 | nt | nt | Myeloid diff CP1=i;GFP autofluor=0.0
O=C(CCl)Nc1c(C(=O)Nc2ccc3c(c2)OCCO3)oc2ccccc12 | i | 184.2 | -6.1 | 50.6 | 2.3 | -100.5 | -8.3
CCc1cc(C(=O)NC2CCCN(Cc3ccccc3F)C2)n(C)n1 (configuration not stated) | i | 462.8 | -2.2 | 69.1 | -1.0 | 37.5 | 44.3
COc1ccc(CCNc2c(C)c(C)nc3ncnn23)cc1 | i | 533.5 | -7.2 | 93.5* | 1.0 | 93.7* | 75.4* | Myeloid diff CP1=i;GFP autofluor=0.0
CCOC(=O)N=Nc1c2ccccc2c2nc3no[nH]c3nc12 | ? | nt | -9.5 | 88.9* | nt | 99.2* | 99.6*
CCCCCCC[C@@H](C/C=C/CCC(=O)N(C)C/C(=C/Cl)C/C(=C\C(=O)N1C[C@H](O)CC1=O)OC)OC | i | 250.2 | 0.0 | 62.0 | nt | 62.0 | 52.7 | Myeloid diff CP1=i;GFP autofluor=4.6
CC(NC(=O)Nc1ccc(O)cc1)(C(F)(F)F)C(F)(F)F | i | 493.6 | 1.6 | 11.6 | -1.2 | nt | nt
Cc1nnnn1/C(=C\c1ccccc1)C(=O)OCC(=O)Nc1ccc(Cl)cc1F | i | 175.7 | -2.1 | 60.6 | -1.6 | 49.3 | 5.4
COc1ccc(Br)cc1Cn1nnc(C(=O)Nc2ccc3c(c2)OCCO3)c1N | i | 427.3 | -0.4 | 56.3 | 1.3 | 64.9 | 11.8
CC(=O)Nc1ccc2c(c1)C(=O)c1ccc(Cl)cc1-2 | i | nt | -0.1 | -5.1 | nt | nt | nt
CC1=Nc2ccccc2/C1=C/c1sc(=N)n(-c2nccs2)c1O | i | 264.1 | 0.5 | 75.8* | 3.2 | 66.7 | 30.8 | Myeloid diff CP1=i;GFP autofluor=47.1*
O=C(c1ccc(N2C(=O)C3CC=C(Cl)CC3C2=O)cc1)N1CCOCC1 (configuration not stated) | i | 165.2 | 0.6 | -1.2 | -0.7 | nt | nt
CCCn1c(C)cc(C(=O)CN2C(=O)c3ccccc3S2(=O)=O)c1C | i | nt | -12.8 | 57.8 | nt | 46.3 | 19.2
Cc1nc2ccc(S(=O)(=O)Nc3cccc(-c4nc5cccnc5s4)c3)cc2s1 | i | 484.0 | 0.5 | 70.6* | 6.2 | 75.5* | 45.3
O=C(Cc1cccc2ccccc12)NCC(=O)N1CCN(Cc2cccc(C(F)(F)F)c2)CC1 | i | 764.1 | -2.6 | 58.6 | 2.6 | 49.5 | 42.2
CC[C@H](C)[C@@H]1NC(=O)[C@@H](CC(C)C)NC(=O)[C@H](C(C)C)NC(=O)[C@H]2CSSC[C@H](NC1=O)C(=O)N2 | ? | nt | nt | 101.9* | nt | 100.0* | 98.1*
COc1cc([N+](=O)[O-])ccc1NC(=O)CCS(=O)(=O)c1ccc2c(c1)n(C)c(=O)c(=O)n2C | i | 128.2 | -0.7 | -23.2 | -1.1 | nt | nt
CCOc1ccccc1NC(=O)Nc1ccc2c(c1)OCO2 | i | 225.6 | 2.8 | -19.0 | 4.1 | nt | nt
COc1ccc(N2CCN(Cc3nc4c(c(=O)n(C)c(=O)n4C)n3Cc3cccc(C)c3)CC2)cc1 | i | 331.6 | -1.0 | -14.1 | -3.2 | nt | nt | Myeloid diff CP1=i;GFP autofluor=0.4
COc1ccc(CN2CCN(Cc3ccc4cc(F)ccc4n3)CC2CCO)c(C)c1C (configuration not stated) | i | 129.7 | -1.3 | 18.0 | 1.7 | nt | nt
COc1ccccc1C1NC(=O)NC(C)=C1C(=O)OCC1CCCCC1 (configuration not stated) | i | nt | 1.6 | -54.9 | nt | nt | nt
CCc1nc2ccc(C(=O)Nc3ccc(NC(C)=O)cc3)cn2c1N(C)C(=O)Cc1ccccc1 | i | nt | -1.4 | -25.9 | nt | nt | nt
CN(C)c1ccc(/C=C/c2ccc3ccccc3[n+]2C)cc1 | nt | 399.3 | -11.6 | 52.4 | -28.0 | 86.7* | 51.9
O=c1[nH][nH]c(-c2ccccc2)c1C=Nc1ccc(OC(F)(F)F)cc1 | i | 146.3 | 1.5 | 66.6 | -1.4 | 34.1 | 0.2
CCc1ccc(-c2cc(C(=O)N/N=C/c3c[nH]c4ccccc34)[nH]n2)cc1 | i | 449.9 | -2.8 | -142.6 | -3.6 | nt | nt | Myeloid diff CP1=i;GFP autofluor=2.1
SMILES | Myeloid diff MLP | T cell modulator | FXN GAA850 act | NR2E3 ag-1 | NR2E3 ag-2 | NR2E3 ag confirm | VP16 counter | others
COc1ccc(Cl)cc1NC(=O)CN(C)C(=O)c1n[nH]c2ccccc12 | i | 414.2 | 1.0 | -23.7 | -3.8 | nt | nt
Cc1ccccc1S(=O)(=O)N1C(c2ccc(Cl)cc2)CC=C(C(=O)O)C1c1cccc(Cl)c1 (configuration not stated) | i | nt | nt | nt | nt | nt | nt
N#C/C(=N\Nc1ccc(Cl)cc1)C(=O)c1ccsc1 | i | 261.3 | -3.7 | 81.3* | -0.4 | 100.0* | 88.2*
C[C@@H]1CN([C@H](C)CO)C(=O)CCCn2cc(nn2)CO[C@H]1CN(C)C(=O)c1ccc2ccn(C)c2c1 | i | nt | nt | -0.6 | nt | nt | nt
Cc1ccc(C(=O)C2=C(O)C(=O)N(Cc3ccco3)C2c2ccc(N(C)C)cc2)o1 (configuration not stated) | i | 218.6 | 1.0 | -22.3 | 10.0 | nt | nt
O=S(=O)(c1cc(F)ccc1F)N1CCN(c2ncnc3ccccc23)CC1 | nt | 400.4 | -2.1 | 87.7* | nt | 92.0* | 74.4*
Cc1ccccc1CN1CC2=C(CCN(Cc3ccccc3)C2=O)N2CCN=C12 | ? | nt | nt | 40.5 | nt | nt | nt
CO[C@H]1CC[C@@]2(C)[C@@H](CC[C@@H]3[C@@H]2CC[C@@]2(C)[C@H]3C[C@H](C(=O)N[C@@H](CCCN=C(N)N)C(=O)NCC(=O)N[C@@H](CC(=O)O)C(N)=O)O[C@]23CCCO3)C1 | i | nt | 1.3 | -15.1 | nt | nt | nt
COc1ccc(/C=N/Nc2cc(C)nc(-n3nc(C)cc3C)n2)c(OC)c1 | i | 239.2 | 1.0 | 64.5 | 1.6 | 7.8 | 5.4
CC(C)(C)NC(=O)C(c1ccc(-c2ccccc2)cc1)N(C[C@H]1CC[C@@H]([C@@H]2CC[C@H](CO)O2)O1)C(=O)c1ccc(C(C)(C)C)cc1 (some centres not stated) | i | nt | 1.2 | 6.0 | nt | nt | nt | Myeloid diff CP1=i;GFP autofluor=0.0
O=C(/C=C/[C@H]1O[C@@H](n2cnc3c(NC(=O)c4ccccc4)ncnc32)[C@H](O)[C@@H]1O)NCCc1ccc(F)cc1 | i | nt | nt | -0.9 | nt | nt | nt
Nc1nc2cc3c(cc2cc1C(=O)NCc1ccc(F)cc1)OCO3 | + | nt | nt | 88.1* | nt | 93.5* | 72.4* | Myeloid diff CP1=i;GFP autofluor=1.4
CC[N+]1(C)CCC(O)(c2ccc(OC)cc2)C(C(=O)c2ccc(OC)cc2)C1 (configuration not stated) | i | nt | -3.4 | -31.5 | nt | nt | nt

Screening data (PubChem)
